23 compounds from ChEMBL document CHEMBL1151934, “Exploration and optimization of substituted triazolothiadiazines and triazolopyridazines as PDE4 inhibitors” (Bioorg Med Chem Lett, 2009) can be followed below.

For series [1], the target named is 3',5'-cyclic-AMP phosphodiesterase 4A (Homo sapiens, UniProt P27815). The series can be described thus: Inhibition of human PDE4A by IMAP fluorescence polarization technology. (In general: Polarisation of emitted light reports the rotation of a fluorescent probe.)
Sequence of 3',5'-cyclic-AMP phosphodiesterase 4A (P27815 whole entry): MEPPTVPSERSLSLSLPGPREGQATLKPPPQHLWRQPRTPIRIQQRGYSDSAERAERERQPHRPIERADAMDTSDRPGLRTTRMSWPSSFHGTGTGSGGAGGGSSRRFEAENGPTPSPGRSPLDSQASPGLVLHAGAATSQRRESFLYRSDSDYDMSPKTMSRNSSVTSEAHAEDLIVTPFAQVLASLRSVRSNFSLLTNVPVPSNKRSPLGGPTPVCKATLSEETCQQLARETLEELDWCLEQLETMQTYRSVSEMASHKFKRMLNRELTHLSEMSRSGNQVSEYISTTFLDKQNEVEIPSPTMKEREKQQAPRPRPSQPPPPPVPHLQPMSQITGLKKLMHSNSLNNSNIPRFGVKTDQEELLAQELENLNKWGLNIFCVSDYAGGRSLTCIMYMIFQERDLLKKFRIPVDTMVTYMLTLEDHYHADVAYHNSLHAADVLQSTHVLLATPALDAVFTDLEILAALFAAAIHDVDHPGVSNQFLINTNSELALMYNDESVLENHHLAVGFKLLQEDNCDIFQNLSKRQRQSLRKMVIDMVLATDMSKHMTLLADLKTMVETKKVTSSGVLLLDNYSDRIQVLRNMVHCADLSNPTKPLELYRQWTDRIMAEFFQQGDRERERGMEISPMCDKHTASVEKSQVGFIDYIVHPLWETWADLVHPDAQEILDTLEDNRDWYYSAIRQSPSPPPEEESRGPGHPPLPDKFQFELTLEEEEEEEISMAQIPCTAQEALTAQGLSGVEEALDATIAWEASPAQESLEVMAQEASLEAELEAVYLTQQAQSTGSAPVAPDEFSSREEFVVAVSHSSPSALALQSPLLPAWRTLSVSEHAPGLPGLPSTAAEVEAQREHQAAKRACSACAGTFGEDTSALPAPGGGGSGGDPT
The target of series [2] is T1, Dual specificity calcium/calmodulin-dependent 3',5'-cyclic nucleotide phosphodiesterase 1B (Homo sapiens, UniProt Q01064). The series can be described thus: Inhibition of PDE1B at 10 uM.
T1 sequence (Q01064 whole entry): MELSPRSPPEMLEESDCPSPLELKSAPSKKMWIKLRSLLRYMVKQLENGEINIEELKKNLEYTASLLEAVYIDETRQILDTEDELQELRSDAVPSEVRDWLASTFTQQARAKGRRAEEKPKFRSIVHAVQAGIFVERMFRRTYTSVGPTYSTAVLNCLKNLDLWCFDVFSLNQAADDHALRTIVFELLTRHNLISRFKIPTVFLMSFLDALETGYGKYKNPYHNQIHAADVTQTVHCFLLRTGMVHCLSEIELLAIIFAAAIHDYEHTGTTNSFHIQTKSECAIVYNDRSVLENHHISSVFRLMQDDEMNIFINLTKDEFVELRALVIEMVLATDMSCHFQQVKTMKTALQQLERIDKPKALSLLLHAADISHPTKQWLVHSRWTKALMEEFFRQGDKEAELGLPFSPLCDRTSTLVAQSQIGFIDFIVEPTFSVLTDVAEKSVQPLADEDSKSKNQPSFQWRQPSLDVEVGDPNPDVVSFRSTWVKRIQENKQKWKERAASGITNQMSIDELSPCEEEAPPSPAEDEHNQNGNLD
Series [3] can be described thus: Inhibition of PDE4A1A.
Series [4] is described as follows: Inhibition of PDE4 expressed in HEK293 cells coexpressing G-protein coupled receptor and cyclic nucleotide gated ion channel by fluorescence assay. The series is classed as cell-based. The method, boiled down: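 PDE4-expressing reporter cells plated at 1000 cells/well in DMEM with penicillin/streptomycin and 2%, 5%, 10% or 20% fetal calf serum, 12 hr at 37 °C, 5% CO₂. Membrane potential dye 1 hr at room temperature, then compound pin-transferred from DMSO serial dilutions (final DMSO under 0.5%). Tested in duplicate.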

Series [5] has as its target T2, High affinity 3',5'-cyclic-AMP phosphodiesterase 7A (Homo sapiens, UniProt Q13946). The series can be described thus: Inhibition of PDE7A at 10 uM.
The target in series [6] is T3, 3',5'-cyclic-AMP phosphodiesterase 7B (Homo sapiens, UniProt Q9NP56). The series can be described thus: Inhibition of PDE7B at 10 uM.
T3 sequence (Q9NP56 whole entry, the tested form may be a part): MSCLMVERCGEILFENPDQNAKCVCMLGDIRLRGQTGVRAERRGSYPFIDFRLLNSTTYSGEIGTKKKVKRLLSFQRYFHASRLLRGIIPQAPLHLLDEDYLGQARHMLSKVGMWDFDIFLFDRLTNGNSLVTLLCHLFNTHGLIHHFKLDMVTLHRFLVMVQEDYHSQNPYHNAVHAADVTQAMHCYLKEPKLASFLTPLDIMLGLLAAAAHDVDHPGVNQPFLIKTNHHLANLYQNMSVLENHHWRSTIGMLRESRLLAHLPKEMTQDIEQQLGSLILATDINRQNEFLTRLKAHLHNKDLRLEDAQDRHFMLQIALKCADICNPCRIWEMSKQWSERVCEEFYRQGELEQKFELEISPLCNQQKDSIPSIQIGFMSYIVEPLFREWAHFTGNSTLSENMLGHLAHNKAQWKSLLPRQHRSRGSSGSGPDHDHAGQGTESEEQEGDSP
Series [7] concerns the target Beta-2 adrenergic receptor (Homo sapiens) (UniProt P07550). The series can be described thus: Inhibition of beta2 adrenergic receptor expressed in HEK293 cells co-transfected with PKA fragments Reg-F[1] and cat-F[2]-fused renilla luciferase assessed as effect on receptor regulated increase in cAMP accumulation at 100 uM after 30 mins by protein-fragment complementation assay. The series is classed as functional, cell-based. The essentials:
(§1)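 Stable β2AR-HEK293 cells grown in DMEM with 10% fetal bovine serum and transiently transfected with the Rluc PCA PKA reporter. Compounds added 48 h after transfection. Medium exchanged for PBS and bioluminescence read on a luminometer immediately after treatment.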

The nature of series [8]: Metabolic stability in rat assessed as half life. In kind it is ADME, organism-based. Conditions: in vivo.
In series [9] the target is cGMP-specific 3',5'-cyclic phosphodiesterase (Homo sapiens) (UniProt O76074). The series can be described thus: Inhibition of PDE5A1 at 10 uM.
In series [10] the target is T4, cGMP-inhibited 3',5'-cyclic phosphodiesterase 3A (Homo sapiens, UniProt Q14432). The series can be described thus: Inhibition of PDE3A at 10 uM.
T4 sequence (Q14432 whole entry): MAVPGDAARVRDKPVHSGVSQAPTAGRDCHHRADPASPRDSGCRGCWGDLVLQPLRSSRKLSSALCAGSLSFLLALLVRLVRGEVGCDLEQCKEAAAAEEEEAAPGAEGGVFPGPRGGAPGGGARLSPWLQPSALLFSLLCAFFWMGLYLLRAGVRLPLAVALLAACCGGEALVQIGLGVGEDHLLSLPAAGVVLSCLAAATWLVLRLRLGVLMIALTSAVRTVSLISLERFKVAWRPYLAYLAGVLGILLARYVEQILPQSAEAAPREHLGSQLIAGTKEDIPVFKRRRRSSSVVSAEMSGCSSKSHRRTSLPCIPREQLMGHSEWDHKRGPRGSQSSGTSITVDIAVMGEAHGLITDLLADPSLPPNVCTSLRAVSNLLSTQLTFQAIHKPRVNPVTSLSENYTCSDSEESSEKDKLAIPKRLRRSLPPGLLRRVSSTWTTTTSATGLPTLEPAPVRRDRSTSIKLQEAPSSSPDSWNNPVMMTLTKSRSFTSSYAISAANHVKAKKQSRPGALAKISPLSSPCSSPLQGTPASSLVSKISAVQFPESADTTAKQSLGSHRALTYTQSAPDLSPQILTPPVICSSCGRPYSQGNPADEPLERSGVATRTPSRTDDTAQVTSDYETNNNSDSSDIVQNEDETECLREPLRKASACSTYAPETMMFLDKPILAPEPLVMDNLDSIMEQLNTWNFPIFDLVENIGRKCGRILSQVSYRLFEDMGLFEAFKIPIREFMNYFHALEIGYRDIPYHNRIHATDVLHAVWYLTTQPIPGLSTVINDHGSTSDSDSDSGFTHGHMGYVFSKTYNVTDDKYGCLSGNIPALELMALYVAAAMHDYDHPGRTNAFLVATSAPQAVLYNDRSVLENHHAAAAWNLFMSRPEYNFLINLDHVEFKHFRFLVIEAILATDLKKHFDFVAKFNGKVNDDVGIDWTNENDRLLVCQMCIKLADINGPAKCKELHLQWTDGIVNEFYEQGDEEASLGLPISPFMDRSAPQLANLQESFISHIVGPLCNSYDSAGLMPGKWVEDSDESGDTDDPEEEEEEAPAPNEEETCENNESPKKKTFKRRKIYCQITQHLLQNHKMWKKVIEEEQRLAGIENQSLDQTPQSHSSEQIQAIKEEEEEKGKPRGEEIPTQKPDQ
The target of series [11] is cGMP-dependent 3',5'-cyclic phosphodiesterase (Homo sapiens) (UniProt O00408). The series can be described thus: Inhibition of PDE2A at 10 uM.
Series [12] concerns the target Beta-2 adrenergic receptor (Homo sapiens) (UniProt P07550). The series can be described thus: Inhibition of beta2 adrenergic receptor expressed in HEK293 cells co-transfected with PKA fragments Reg-F[1] and cat-F[2]-fused renilla luciferase assessed as effect on receptor regulated increase in cAMP accumulation at 10 uM after 30 mins by protein-fragment complementation assay. In kind it is functional, cell-based. The method, boiled down:
as §1
Background: Changes in cAMP serve as a functional read-out for many G protein-coupled receptors.

Series [13] concerns the target T5, Dual specificity calcium/calmodulin-dependent 3',5'-cyclic nucleotide phosphodiesterase 1C (Homo sapiens, UniProt Q14123). The series can be described thus: Inhibition of PDE1C at 10 uM.
Series [14] addresses Dual specificity calcium/calmodulin-dependent 3',5'-cyclic nucleotide phosphodiesterase 1A (Homo sapiens) (UniProt P54750). The series can be described thus: Inhibition of PDE1A at 10 uM.
The nature of series [15]: Intrinsic clearance in rat microsomes. The series is classed as ADME, Microsome.
Series [16] concerns the target Beta-2 adrenergic receptor (Homo sapiens) (UniProt P07550). The series can be described thus: Inhibition of beta2 adrenergic receptor expressed in HEK293 cells co-transfected with PKA fragments Reg-F[1] and cat-F[2]-fused renilla luciferase assessed as dissociation of PKA fragments after 2 mins by real time kinetic study relative to inverse agonist ICI-118551. In kind it is functional, cell-based. The essentials: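 Stable β2AR-HEK293 cells grown in DMEM with 10% fetal bovine serum and transiently transfected with plasmids carrying the Rluc PCA PKA reporter (FuGENE-6). Cells were treated with compounds 48 h after transfection. Immediately after treatment, the medium was exchanged for PBS and bioluminescence was read on a luminometer.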

The target is the same in series [17]. The series can be described thus: Inhibition of beta2 adrenergic receptor expressed in HEK293 cells co-transfected with PKA fragments Reg-F[1] and cat-F[2]-fused renilla luciferase assessed as effect on receptor regulated PKA activation at 100 uM after 30 mins by protein-fragment complementation assay in presence of inverse agonist ICI-118551. In kind it is functional, cell-based. The essentials:
as §1

The target is the same in series [18]. The series can be described thus: Inhibition of beta2 adrenergic receptor expressed in HEK293 cells co-transfected with PKA fragments Reg-F[1] and cat-F[2]-fused renilla luciferase assessed as effect on receptor regulated PKA activation at 100 uM after 30 mins by protein-fragment complementation assay. The series is classed as cell-based. The essentials:
as §1

For series [19], the target named is T5, Dual specificity calcium/calmodulin-dependent 3',5'-cyclic nucleotide phosphodiesterase 1C. The series can be described thus: Inhibition of PDE1C.
Series [20] concerns the target T2, High affinity 3',5'-cyclic-AMP phosphodiesterase 7A. The series can be described thus: Inhibition of PDE7A.
In series [21] the target is T1, Dual specificity calcium/calmodulin-dependent 3',5'-cyclic nucleotide phosphodiesterase 1B.
Series [22] concerns the target T3, 3',5'-cyclic-AMP phosphodiesterase 7B. The series can be described thus: Inhibition of PDE7B.
Series [23] deals with cAMP and cAMP-inhibited cGMP 3',5'-cyclic phosphodiesterase 10A (Homo sapiens, UniProt Q9Y233). The series can be described thus: Inhibition of PDE10A1.
In series [24] the target is T4, cGMP-inhibited 3',5'-cyclic phosphodiesterase 3A.
Series [25] has as its target cGMP-inhibited 3',5'-cyclic phosphodiesterase 3B (Homo sapiens, UniProt Q13370).

The source made the active and inactive calls. The rule behind the calls is not given here.

T2 sequence (Q13946 whole entry): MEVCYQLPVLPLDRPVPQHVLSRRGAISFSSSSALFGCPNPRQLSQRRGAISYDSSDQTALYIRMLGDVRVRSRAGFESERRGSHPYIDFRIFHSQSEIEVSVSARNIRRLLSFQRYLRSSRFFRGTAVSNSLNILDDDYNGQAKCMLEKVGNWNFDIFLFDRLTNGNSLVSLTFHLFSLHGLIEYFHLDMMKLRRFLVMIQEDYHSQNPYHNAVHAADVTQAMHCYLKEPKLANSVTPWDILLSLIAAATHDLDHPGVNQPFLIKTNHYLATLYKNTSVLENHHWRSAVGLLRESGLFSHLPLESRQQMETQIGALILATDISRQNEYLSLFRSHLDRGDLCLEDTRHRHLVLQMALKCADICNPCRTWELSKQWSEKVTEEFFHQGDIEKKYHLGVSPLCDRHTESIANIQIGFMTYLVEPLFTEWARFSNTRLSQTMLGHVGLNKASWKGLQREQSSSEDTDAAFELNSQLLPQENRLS
T5 sequence (Q14123 whole entry): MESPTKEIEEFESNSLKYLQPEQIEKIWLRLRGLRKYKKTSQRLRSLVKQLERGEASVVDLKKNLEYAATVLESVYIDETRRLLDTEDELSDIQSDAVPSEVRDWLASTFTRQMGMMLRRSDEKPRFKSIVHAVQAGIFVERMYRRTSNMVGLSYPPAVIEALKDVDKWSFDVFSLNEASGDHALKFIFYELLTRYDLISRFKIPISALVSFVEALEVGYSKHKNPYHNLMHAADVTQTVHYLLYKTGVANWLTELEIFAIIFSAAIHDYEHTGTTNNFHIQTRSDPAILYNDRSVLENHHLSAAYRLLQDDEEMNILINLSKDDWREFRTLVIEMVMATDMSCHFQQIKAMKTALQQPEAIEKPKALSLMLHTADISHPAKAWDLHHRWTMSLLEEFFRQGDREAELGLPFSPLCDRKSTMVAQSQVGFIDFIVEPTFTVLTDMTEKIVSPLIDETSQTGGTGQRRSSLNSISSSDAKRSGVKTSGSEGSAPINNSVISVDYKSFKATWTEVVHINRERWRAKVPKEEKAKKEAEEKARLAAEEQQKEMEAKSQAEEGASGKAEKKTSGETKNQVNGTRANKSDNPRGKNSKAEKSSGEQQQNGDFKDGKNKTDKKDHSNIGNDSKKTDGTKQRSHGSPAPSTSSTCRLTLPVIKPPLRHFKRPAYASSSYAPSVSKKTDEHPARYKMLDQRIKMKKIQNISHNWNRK
Sequence of Beta-2 adrenergic receptor (Homo sapiens) (P07550 whole entry, looked up, the tested form may be a part): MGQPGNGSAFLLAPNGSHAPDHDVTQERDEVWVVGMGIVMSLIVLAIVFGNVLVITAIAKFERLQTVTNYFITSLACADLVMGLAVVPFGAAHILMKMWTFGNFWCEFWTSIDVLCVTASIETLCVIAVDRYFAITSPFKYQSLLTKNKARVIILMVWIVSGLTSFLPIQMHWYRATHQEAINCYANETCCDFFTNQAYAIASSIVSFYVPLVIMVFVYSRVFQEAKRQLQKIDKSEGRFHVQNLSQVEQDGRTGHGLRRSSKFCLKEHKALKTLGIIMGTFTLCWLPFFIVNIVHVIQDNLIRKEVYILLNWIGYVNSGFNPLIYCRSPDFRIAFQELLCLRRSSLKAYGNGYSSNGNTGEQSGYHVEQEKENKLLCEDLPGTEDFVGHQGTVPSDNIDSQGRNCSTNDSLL

As a reminder, the IC50 is the concentration at which inhibition is half-maximal. Compound `COc1ccc(C2=Nn3c(nnc3-c3ccccc3Cl)SC2)cc1OCC1CC1` displayed an IC50 in series [1] of 21 nM.

`COc1ccc(C2=Nn3c(nnc3-c3ccccc3OC)SC2)cc1OC1CCOC1` (stereo not given): in series [1], half-maximal inhibition (IC50) required 20 nM.

`COc1ccccc1-c1nnc2n1N=C(c1ccc(OC(F)F)c(OCC3CC3)c1)CS2` registered an IC50 in [1] of 35 nM.

By inhibition is commonly meant the share of the control response that was lost under treatment. In general, EC50 refers to the midpoint of the concentration-response curve. The low end stands for higher potency in that assay, the high end for lower potency in that assay. As a reminder, the half-life is the time in which the quantity being followed falls by half. What is called microsomal CLint is the capacity of the preparation to metabolise the compound, expressed as a volume cleared per time. Take `COc1ccc(OC)c(-c2nnc3ccc(-c4ccc(OC)c(O[C@@H]5CCOC5)c4)nn23)c1`: the inhibition came out at 56% in series [2]; 59% in series [5]; 35% in [6]; 51% in series [9]; 54% in [10]; 54% in series [11]. For the same compound, the inhibition in series [13] came to 74%; in [14], 32%. Also, in [3], 0.6 nM corresponded to half-maximal inhibition (IC50). Besides, a half-maximal effect in series [4] (EC50) was put at 34.2 nM. Also, the inhibition result in series [7] and in series [12] was “Active” each time. Moreover, the half-life in series [8] is 3 min. The microsomal CLint in series [15] is above 300 µL/min/mg.

Take `COc1ccc(OC)c(-c2nnc3n2N=C(c2ccc(OC(F)F)c(OCC4CC4)c2)CS3)c1`: the half-life in series [8] came out at 3 min. Also, the microsomal CLint in [15] is above 300 µL/min/mg.

With `COc1ccc(OC)c(-c2nnc3ccc(-c4ccc(OC)c(O[C@H]5CCOC5)c4)nn23)c1`, the half-life in [8] came out at 3 min. This compound displayed a microsomal CLint in series [15] above 300 µL/min/mg.

The compound `COc1ccc(C2=Nn3c(nnc3-c3ccccc3Cl)SC2)cc1O[C@@H]1CCOC1` displayed an IC50 in series [1] of 3.8 nM.

For `COc1ccc(C2=Nn3c(nnc3-c3ccccc3OC)SC2)cc1OC1CCCC1`, 32 nM corresponded to half-maximal inhibition in series [1] (IC50).

Regarding `COc1ccc(OC)c(-c2nnc3n2N=C(c2ccc(OC)c(OCC4CC4)c2)CS3)c1`, the half-life in series [8] stood at 3 min. In [15], this compound displayed a microsomal CLint above 300 µL/min/mg.

In the case of `COc1ccc(OC)c(-c2nnc3n2N=C(c2ccc(OC)c(OC4CCCC4)c2)CS3)c1`, the half-life in series [8] was determined as 3 min. The compound also had a microsomal CLint in series [15] above 300 µL/min/mg.

For the compound `Fc1ccccc1-c1nnc2n1N=C(c1ccc(OC(F)F)c(OCC3CC3)c1)CS2`, 53 nM corresponded to half-maximal inhibition in [1] (IC50).

As to `COc1ccc(C2=Nn3c(nnc3-c3ccccc3Cl)SC2)cc1OC1CCOC1` (stereo not given), in series [1], the IC50 was 9.8 nM.

For the compound `COc1ccc(OC)c(-c2nnc3n2N=C(c2ccc(OC)c(O[C@@H]4CCOC4)c2)CS3)c1`, the inhibition stood at 52% in series [2]; 48% in [5]; 43% in series [6]; 58% in series [9]; 56% in series [10]; 68% in [11]. In addition, the values for the inhibition in [13], in series [16] and in series [14] were 49%, 25% and 36%, respectively. The same compound registered an EC50 in series [4] of 2.3 nM. Also, the inhibition result in series [7] and in series [12] was “Active” each time. Also, the half-life in series [8] worked out at 3 min. The same compound gave a microsomal CLint in series [15] above 300 µL/min/mg.

In turn, `COc1ccc(C2=Nn3c(nnc3-c3ccccc3F)SC2)cc1O[C@@H]1CCOC1` registered an IC50 in [1] of 8.6 nM.

With `COc1ccc(C2CNC(=O)C2)cc1OC1CCCC1` (stereo not given) [ROLIPRAM], the inhibition entry in [17] was “inactive”. Further, the inhibition result in series [18] is “Active”. Further, the IC50 result in [19], in series [20], in [21], in [22] and in series [23] was “Not Active” in each case.

Compound `COc1ccc(C2=Nn3c(nnc3-c3ccccc3OC)SC2)cc1OCC1CC1` showed an IC50 in [1] of 35 nM.

Consider `COc1ccc(OC)c(-c2nnc3n2N=C(c2ccc(OC)c(OC)c2)CS3)c1`, for which the EC50 in [4] is 18.7 nM. Moreover, the results for the IC50 in series [24], in series [25] and in series [23] (read-out: IC50) were 1700 nM, 720 nM and 823 nM, respectively. The half-life in [8] is 3 min. Also, the microsomal CLint in series [15] is above 300 µL/min/mg.

In the case of `COc1ccc(OC)c(-c2nnc3n2N=C(c2ccc(OC)c(OC4CCOC4)c2)CS3)c1` (racemic), the half-life in series [8] was determined as 3 min. In [15], this compound registered a microsomal CLint above 300 µL/min/mg.

With `FC(F)Oc1ccc(C2=Nn3c(nnc3-c3ccccc3Cl)SC2)cc1OCC1CC1`, the IC50 in series [1] is 37 nM.

In the case of `COc1ccc(C2=Nn3c(nnc3-c3ccccc3F)SC2)cc1OC1CCCC1`, the IC50 in series [1] was 33 nM.

In series [1], `COc1ccc(C2=Nn3c(nnc3-c3ccccc3OC)SC2)cc1O[C@@H]1CCOC1` registered a half-inhibitory concentration (IC50) of 11 nM.

In turn, `COc1ccc(C2=Nn3c(nnc3-c3ccccc3Cl)SC2)cc1OC1CCCC1` registered an IC50 in [1] of 26 nM.

Compound `COc1ccc(C2=Nn3c(nnc3-c3ccccc3F)SC2)cc1OC1CCOC1` (stereo not given) yielded an IC50 in [1] of 11 nM.
